Fewer inactive variants are shown than the library holds.
B1: tRNA (parent)
chain: GUUCCGUUGGCGUAAUGGUAACGCGUCUCCCUCCUAAGGAGAAGACUGCGGGUUCGAGUCCCGUACGGAACG

Variants of: B1
Experiment: yeast fitness relative to wild type (ratio to wild type); higher = fitter; tRNA-Arg(CCU), competitive growth, 37 C, YPD
In short: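 Genotype frequency changes were the basis for Darwinian fitness relative to wild type. The frequencies came from 100-nucleotide paired-end sequencing of gene amplicons from the start population and each end population of pooled yeast strains with tRNA-Arg(CCU) gene variants at the native locus. Competition ran in YPD at 37°C for 24 hours in six replicates, genotypes needed ≥ 100 starting reads, and estimates < 0.5 were set to 0.5.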

| Variant | yeast fitness |
| --- | --- |
| C29A U64C A69C | ≤ 0.5 |
| U28C U32C C60A | ≤ 0.5 |
| U28C U32C C34U A45U A70U | 0.584 |
| C29A C62A | 0.581 |
| C29A A40U A45C C49A A57G | 0.574 |
| C29G A42C G56A | 0.601 |
| U28C C33A C49U C55G | ≤ 0.5 |
| C29A G56A | 0.794 |
| C29A G56C | ≤ 0.5 |
| C29A A37C A42C G50A | ≤ 0.5 |
| U28G G50U C60G | ≤ 0.5 |
| U28G C66U | 0.778 |
| C29A C30G A36C G44C G51C | ≤ 0.5 |
| C29A C55G A65G | 0.57 |
| C29A U54A A57U | 0.535 |
| U28G G50C A57U C62A | 0.619 |
| C29A U53A | 0.51 |
| C29G A45G A69C A70C | ≤ 0.5 |
| C29A C33A G51C C61U | ≤ 0.5 |
| C29G A37G G67C | 0.672 |
| C29G A43U C46G C62A | ≤ 0.5 |
| C29A C60A C66G | ≤ 0.5 |
| C29A U32C | 0.618 |
| U28G C30G C49U U64C | ≤ 0.5 |

| Variant | yeast fitness |
| --- | --- |
| C29A A36C G58A | ≤ 0.5 |
| C29A C31G C55A G58A | 0.568 |
| C29A A37G A57G G67C A69U | ≤ 0.5 |
| U28C G44C | 0.935 |
| C29A C33G U35C C66U | ≤ 0.5 |
| U28G A57U A70U | 0.721 |
| C29G A40C A42C G58A | ≤ 0.5 |
| U28G C33G A45C | 0.607 |
| U28C C61A | 0.765 |
| U28C C61U | 0.874 |
| C29G A42G C46A A57C | ≤ 0.5 |
| U28C C33U A37G G41A G52C | ≤ 0.5 |
| C29A A57C | 0.555 |
| C29A U35G C55G G68A A69C | ≤ 0.5 |
| U28C G58U A65G G67A | ≤ 0.5 |
| U28C C49U G52A | 0.619 |
| U28C C31U G51A G63C | ≤ 0.5 |
| U28C C33G G38A A57G | ≤ 0.5 |
| C29A C31U A42C | 0.576 |
| C29G A40G G63A | ≤ 0.5 |
| C29A G48A G50A C66U | ≤ 0.5 |
| C29A C33U C62A A69C | ≤ 0.5 |
| C29A C61G | ≤ 0.5 |
| C29A C61U | 0.647 |

| Variant | yeast fitness |
| --- | --- |
| C29G A45C | 0.614 |
| C29A C61G G67C G68A | ≤ 0.5 |
| C29A A37U | ≤ 0.5 |
| C29A U35C A70G | ≤ 0.5 |
| C29G A43G U47A | ≤ 0.5 |
| U28C G51A | 0.773 |
| U28G G39C C55G | ≤ 0.5 |
| C29G A36U A43G | ≤ 0.5 |
| U28C G58A | 0.937 |
| U28G G48A G67C A69G | ≤ 0.5 |
| U28G G38A A40G G56A | 0.626 |
| C29G A43U C66U | ≤ 0.5 |
| C29A C30A G58C C62U | 0.565 |
| C29A A42G A45U G50A C60A | ≤ 0.5 |
| C29A A42G A70U | 0.582 |
| U28G G51C U64A C66U A69C | 0.583 |
| U28C C62G | 0.724 |
| U28C C62U | 1.02 |
| C29A C30U U64C | ≤ 0.5 |
| U28G G67A | 0.69 |
| C29A U32A A45C A65C | 0.651 |
| U28C C55A C61U G68A A70G | ≤ 0.5 |
| C29A C31G G51C C62G | ≤ 0.5 |
| U28C G63C | 0.611 |

| Variant | yeast fitness |
| --- | --- |
| U28C G63A | 0.939 |
| U28C G63U | 0.521 |
| U28C U47C A70G | 0.743 |
| C29A A57U C62U | ≤ 0.5 |
| U28C G38A A40C A45G G48A U59A C62U | 0.542 |
| C29G A40U C61U C66U | ≤ 0.5 |
| C29A G41A | 0.551 |
| C29A C46U A70G | 0.711 |
| C29G A42U U47G A57C C61A | ≤ 0.5 |
| U28C G48A C61G | 0.548 |
| C29G A43C | 0.661 |
| C29G A43G | 0.785 |
| C29A U32C A42U C66A A69C | ≤ 0.5 |
| C29A A42G G63A | ≤ 0.5 |
| C29G A45C G52A | ≤ 0.5 |
| U28G U32A G38C A43G | 0.551 |
| U28G C31U C66U | ≤ 0.5 |
| C29A U64C | 0.632 |
| C29A A37G G58A | ≤ 0.5 |
| U28C G51A U59A A65C | ≤ 0.5 |
| U28C C46U G51C A70C | ≤ 0.5 |
| C29A A36C G52C | 0.545 |
| C29G A42G U64G | ≤ 0.5 |
| C29G A43U A70U | 0.563 |

| Variant | yeast fitness |
| --- | --- |
| U28C C31A | 0.784 |
| U28C C31G | 0.907 |
| U28C U35C | 0.751 |
| C29A C30U C62G U64A | 0.553 |
| C29A A42G | 0.672 |
| C29A A42C | 0.662 |
| U28G G52A | 0.681 |
| C29A C30U U47C U64C | ≤ 0.5 |
| U28G A43G G44A | ≤ 0.5 |
| C29A C30G G50C A65G | ≤ 0.5 |
| U28G C34G A36G G44C C61G | ≤ 0.5 |
| U28C U47C U59A C66A | ≤ 0.5 |
| U28C C30U C49U | ≤ 0.5 |
| U28C C30A C49U | ≤ 0.5 |
| C29A C30U A36U A70C | ≤ 0.5 |
| C29A G68C | 0.621 |
| C29A G68U | 0.721 |
| U28C U47C G58A | 1.07 |
| U28C C30G A45C C49U | ≤ 0.5 |
| U28G A42U | 0.71 |
| C29A A57U C60G C62A | ≤ 0.5 |
| U28G A37G | 0.586 |
| U28G C30G U53A C61U | ≤ 0.5 |
| C29A U32C C49A | ≤ 0.5 |

| Variant | yeast fitness |
| --- | --- |
| U28G C33G G68C | ≤ 0.5 |
| U28C C33U G41A G52C | ≤ 0.5 |
| U28C C33A A42C A45U | ≤ 0.5 |
| U28C C30G | 0.667 |
| U28C C30U | 0.767 |
| U28C C31A G41A G58C C66U | ≤ 0.5 |
| C29A U35A A70U | 0.716 |
| U28C G48C U53C | 0.553 |
| U28G C31G U59A C61G | ≤ 0.5 |
| C29A C31G G39A G48C | ≤ 0.5 |
| C29A A42U C46A | 0.619 |
| C29A A45U U59C | 0.721 |
| C29A U35C A40U | 0.639 |
| U28C G67A | 0.652 |
| C29A C61G A70U | ≤ 0.5 |
| U28C C61G G68C | ≤ 0.5 |
| U28C G41A A57U C66G | ≤ 0.5 |
| C29A A57U A65C | 0.584 |
| C29A C30G G50C | ≤ 0.5 |
| U28G A40U G56A | 1.02 |
| U28C C60U | 0.73 |
| C29A G41A A43C A70C | ≤ 0.5 |
| U28G G48A C49G G50U | 0.611 |
| C29A G63A | 0.623 |

| Variant | yeast fitness |
| --- | --- |
| C29A C31A A40C G44A U59A | 0.682 |
| U28G C31U A69U | 0.524 |
| C29A G44C G67A | ≤ 0.5 |
| C29G A36U A45U C55A | ≤ 0.5 |
| U28G | 0.957 |
| C29A C33G A37G C49U C66U | ≤ 0.5 |
| U28C C33U C49G | ≤ 0.5 |
| C29A U35C G50A | ≤ 0.5 |
| U28C C33A A42C A45U G63C | ≤ 0.5 |
| U28C C34G A40G A43G C46G G52A C55U C66U | 0.547 |
| C29A U32C U35A | ≤ 0.5 |
| C29A A36C C55U C61A | ≤ 0.5 |
| U28G C62U C66G | 0.568 |
| U28C U64A | 0.622 |
| C29A C34U G48C | ≤ 0.5 |
| C29A A36U C61U G67A G68U | ≤ 0.5 |
| C29A C49U C62U | 0.562 |
| U28C G52C U64A | ≤ 0.5 |
| U28G C55U G67C | ≤ 0.5 |
| U28G C34U A45U | 0.52 |
| U28C G56A | 0.933 |
| U28C C55U A70U | 0.61 |
| U28G C62U | 0.737 |

From the RNAGym collection of RNA variant scans (doi:10.1126/science.aae0568)
